Columns and labels:
Pseudomonas aeruginosa [1] = test: Antimicrobial activity against Pseudomonas aeruginosa 61118003 after 20 hrs by broth microdilution method; type: functional; settings: Pseudomonas aeruginosa, 61118003, 20 h
In short: (§1)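 Pathogenic strains grown overnight on Columbia agar, colonies suspended in 0.9% saline to OD 0.1, diluted 1:300 in 1% TSB; final (1-2) × 10^5 cfu/well. Peptides 2-fold serially diluted in 1% TSB from 128 μg/mL, typically to 0.5 μg/mL. Incubated 37 °C, absorbance at 595 nm after 20 ± 2 h, in triplicate; MIC = lowest concentration with absorbance not exceeding medium only.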

Escherichia coli [2] = test: Antimicrobial activity against Escherichia coli 455/7 after 20 hrs by broth microdilution method; type: functional; settings: 455/7, 20 h
In short: (§2)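 Pathogens grown overnight on Columbia agar. Colonies suspended in 0.9% saline to OD 0.1, diluted 1:300 in 1% TSB, final (1-2) × 10^5 cfu/well. Peptides 2-fold serially diluted in 1% TSB from 128 to typically 0.5 μg/mL. Incubation at 37 °C; A595 read after 20 ± 2 h. MIC is the lowest concentration with absorbance not above medium only. Triplicate.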

Enterobacter cloacae [3] = test: Antimicrobial activity against Enterobacter cloacae Ha088 after 20 hrs by broth microdilution method; type: functional; settings: Ha088, 20 h; in short: as §2
Pseudomonas aeruginosa [4] = test: Antimicrobial activity against Pseudomonas aeruginosa ATCC 27853 after 20 hrs by broth microdilution method; type: functional; settings: ATCC 27853, 20 h; in short: as §1
Klebsiella pneumoniae [5] = test: Antimicrobial activity against Klebsiella pneumoniae 8085 after 20 hrs by broth microdilution method; type: functional; settings: Klebsiella pneumoniae, 8085, 20 h; in short: as §2
SH-SY5Y = test: Cytotoxicity against human SH-SY5Y cells at 600 ug/ml after 24 hrs by MTT assay; type: cell-based
In short: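 HeLa (1.5 × 10^4/well, seeded overnight) or SH-SY5Y (2 × 10^4/well, differentiated 5 days with 10 μM trans-retinoic acid) in DMEM/Ham's F-12 with 5% or 15% FBS. Peptide added at 600 μg/mL for 24 h at 37 °C, 5% CO2. MTT 0.5 mg/mL for 4 h, then SDS/HCl for 16 h; A590 read against 650 nm. Normalized to PBS (100%); DMSO 12% as positive control.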

Serum [6] = test: Stability in 25% mouse serum assessed as peptide-13 level at 75 ug/ml after 30 mins by MALDI-TOF-MS analysis; type: ADME, cell-free; settings: 0.5 h
In short: (§3)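 Peptide at 75 μg/mL final in pooled mouse serum (undiluted or 25% v:v aqueous), 37 °C. Triplicate aliquots taken at 0, 30, 60, 120 and 240 min and precipitated with 3% TCA on ice for 10 min. Supernatant neutralized with NaOH and analysed by RP-HPLC on C18 with TFA-containing gradient. Amounts expressed relative to 0 min; metabolites identified by MALDI-TOF-MS.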

Escherichia coli [7] = test: Antimicrobial activity against Escherichia coli 70502001 after 20 hrs by broth microdilution method; type: functional; settings: Escherichia coli, 70502001, 20 h; in short: as §2
[8] = Toxicity in human erythrocytes assessed as hemolytic activity at 600 ug/ml after 1 hr; type: cell-based; settings: erythrocyte
In short: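 Peptides 2-fold serially diluted from 600 to 5 μg/mL in PBS (pH 7.4), mixed 1:1 with 2% washed human erythrocytes in PBS, 37 °C for 1 h. After centrifugation at 1000g, supernatant A405 read. Triton X-100 0.1% as positive control, PBS as negative control.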

Serum [9] = test: Stability in 25% mouse serum assessed as peptide-12 level at 75 ug/ml after 30 mins by MALDI-TOF-MS analysis; type: ADME, cell-free; settings: 0.5 h; in short: as §3
Enterobacter cloacae [10] = test: Antimicrobial activity against Enterobacter cloacae Ha185 after 20 hrs by broth microdilution method; type: functional; settings: Ha185, 20 h; in short: as §1
Serum [11] = test: Stability in 25% mouse serum assessed as peptide-13 level at 75 ug/ml after 2 hrs by MALDI-TOF-MS analysis; type: ADME, cell-free; in short: as §3
[12] = Drug uptake in Escherichia coli BL21 AI assessed as intracellular localization at 30 ug/ml after 20 mins by confocal fluorescence microscopy; type: ADME, cell-based; settings: escherichia coli bl21, 20 min; in the assay text read “30 uM” for “30 ug/ml”
In short: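 E. coli BL21 AI overnight culture diluted to 1.5 × 10^7 cells/mL in 1% TSB. 5(6)-Carboxyfluorescein N-terminally labelled peptide added at 30 μmol/L final, with 60-fold molar excess of TAMRA to quench extracellular fluorescence. Imaged at room temperature at 20 and 50 min by confocal laser scanning microscopy (488 nm excitation), with phase contrast.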

Klebsiella pneumoniae [13] = test: Antimicrobial activity against Klebsiella pneumoniae ATCC 27799 after 20 hrs by broth microdilution method; type: functional; settings: ATCC 27799, 20 h; in short: as §1
Escherichia coli [14] = test: Antimicrobial activity against Escherichia coli 70430001 after 20 hrs by broth microdilution method; type: functional; settings: Escherichia coli, 70430001, 20 h; in short: as §2
Micrococcus luteus = test: Antibacterial activity against Micrococcus luteus ATCC 10240 after 20 hrs by broth microdilution assay; type: functional; settings: ATCC 10240, 20 h
In short: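 Nutrient-broth overnight cultures diluted in 1% TSB; E. coli BL21AI 7.5 × 10^5 cells/well, M. luteus ATCC 10240 2 × 10^6 cells/well. Peptides serially 2-fold diluted in 1% TSB from 128 to typically 0.5 μg/mL. Incubation at 37 °C; A595 read after 20 ± 2 h. MIC is the lowest concentration with absorbance not above medium only. Triplicate.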

H-VDKPPYLPRPRPPRRIYNR-NH2 [ONCOCIN]
MIC (Pseudomonas aeruginosa [1]): 2 µg/mL
MIC (Escherichia coli [2]): 0.5 µg/mL
MIC (Enterobacter cloacae [3]): 0.125 µg/mL
MIC (Pseudomonas aeruginosa [4]): 4 µg/mL
MIC (Klebsiella pneumoniae [5]): 0.5 µg/mL
Activity (SH-SY5Y): Non-toxic
Activity (Serum [6]): 10%
MIC (Escherichia coli [7]): 1 µg/mL
Activity [8]: Non-toxic
Activity (Serum [9]): 10%
MIC (Enterobacter cloacae [10]): 0.5 µg/mL
Activity (Serum [11]): 20%
Activity [12]: Active
MIC (Klebsiella pneumoniae [13]): 1 µg/mL
MIC (Escherichia coli [14]): 1 µg/mL
MIC (Micrococcus luteus): 8 µg/mL
